Results on 21 compounds are retold here after ChEMBL document CHEMBL1152305, “Synthesis and ribonucleotide reductase inhibitory activity of thiosemicarbazones” (Bioorg Med Chem Lett, 2008).

The assay is described as follows: Inhibition of human recombinant ribonucleotide reductase expressed in BL21 (DE3) bacteria assessed as conversion of [3H]CDP to [3H]dCDP. Put shortly: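 Recombinant human hRRM1 and hRRM2 subunits (BL21(DE3) expression, Ni(II) affinity purified) preincubated together with compound at room temperature 30 min, 1% v/v DMSO final. Phosphodiesterase dephosphorylation, HPLC radio-flow separation of cytidine/deoxycytidine. IC50 from nonlinear fit versus DMSO control; three tests in duplicate.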
Turning to `COc1cc(/C=N/NC(=S)Nc2ccccc2)ccc1O`, the IC50 is greater than 500 µM. In the case of `Oc1ccc(/C=N/NC(=S)Nc2ccc(Cl)cc2)cc1`, the IC50 is 287 µM. Next, `Oc1ccc(/C=N/NC(=S)Nc2ccc(O)cc2)cc1`: 43.3 µM.

For `Oc1ccc(/C=N/NC(=S)Nc2ccccc2)cc1`, the 50% inhibitory concentration (IC50) came out at 242 µM. On to `S=C(N/N=C/c1ccco1)Nc1ccc(Cl)cc1`, for which the IC50 is greater than 500 µM.

With `COc1cc(/C=N/NC(=S)Nc2ccc(Cl)cc2)ccc1O`, the IC50 was greater than 500 µM. With `Oc1ccccc1/C=N/NC(=S)Nc1ccc(Cl)cc1`, the IC50 is greater than 500 µM. On to `Cc1ccccc1NC(=S)N/N=C/c1ccc(O)cc1`, for which the IC50 was determined as 36.5 µM. Next, `Oc1ccc(/C=N/NC(=S)Nc2ccccc2Cl)cc1`: 46.8 µM; `Cc1cccc(NC(=S)N/N=C/c2ccc(O)cc2)c1`: 30.4 µM; `O=[N+]([O-])c1ccccc1NC(=S)N/N=C/c1ccc(O)cc1`: 39.3 µM. As to `O=[N+]([O-])c1ccc(NC(=S)N/N=C/c2ccc(O)cc2)cc1`, the IC50 came to 45.1 µM. Next, `Oc1ccc(/C=N/NC(=S)Nc2cccc(Cl)c2)cc1`: 29.3 µM; `Oc1ccccc1/C=N/NC(=S)Nc1ccccc1`: greater than 500 µM; `Oc1ccc(/C=N/NC(=S)Nc2ccccc2O)cc1`: 29.3 µM. Turning to `Oc1ccc(/C=N/NC(=S)Nc2cccc(O)c2)cc1`, the IC50 was 28.6 µM.

In the case of `S=C(N/N=C/c1cccs1)Nc1ccc(Cl)cc1`, the IC50 is greater than 500 µM.

Consider `Cc1ccc(NC(=S)N/N=C/c2ccc(O)cc2)cc1`, for which the IC50 is 14.2 µM. Next, `COc1ccccc1NC(=S)N/N=C/c1ccc(O)cc1`: 41.6 µM. Turning to `NC(=O)NO` [HYDROXYUREA], the IC50 came to 148 µM. Next, `NC(=S)N/N=C/c1ncccc1N` [TRIAPINE]: 2.25 µM.
